# Screens (PubChem)
# In the library only some 1.9% were active in any assay of this set; here they are far more common.
# Pemphigus Ab inh: inhibitors of pemphigus antibody binding to DSG3, primary screen, biochemical, bead-based, flow cytometry, scFv-GFP. Desmoglein-3 (Homo sapiens), P32926. DSG3-coupled beads, scFv-anti-DSG3-GFP binding; active compounds read low. binding (percent of control), % at 10 µM. 310,000 compounds, 0.48% hits;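 active = binding more than 3 SD below its plate's average and above zero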;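 also: hits lower antibody fragment binding to DSG3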
# core dimer inh: inhibitors of HCV core protein dimerization, primary screen, biochemical, TR-FRET, high-throughput | 300,000 compounds, 0.33% hits | TR-FRET GST/Flag-core106 dimerization, 1536-well | inhibition, % at 5 µM | AID 1899, 2009;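 active = inhibition above the mean of all tested compounds plus 3 SD, set per screening campaign, cut at about 45% in these data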
#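 Material: GST/Flag-tagged HCV core106 proteins. Incubation: 4 h, 22.5 °C incubation. Read-out basis: inhibition (%) from 671 over 617 nm ratio. Measured by: TR-FRET, excitation 340 nm, emission 617 and 671 nm.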
# NadD inh: inhibitors of S. aureus NadD, primary screen, biochemical, colorimetric, uHTS; Nicotinate-nucleotide adenylyltransferase NadD (Staphylococcus aureus N315); purified NadD enzyme, colorimetric absorbance read-out; inhibition, % at 20 µM; 360,000 compounds, 0.78% hits; AID 602399, 2012; in the data active = inhibition above about 26%
# Rce1 inh: yeast Rce1p protease inhibitors, primary screen, biochemical, fluorescence, cell-free homogeneous | 290,000 compounds, 0.27% hits | AID 2563, 2010 | calls only | yeast membranes, quenched prenylated peptide cleavage fluorescence;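 active = fall in fluorescence gain of 50% or more versus controls, with final raw signal at or below 3038400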;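 also: plate controls were neutral control wells for no effect and wells lacking membranes for full effect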
# TbMetRS inhib: T. brucei MetRS inhibitors, primary screen, biochemical, luminescence; methionyl-tRNA synthetase (Trypanosoma brucei brucei); purified T. brucei MetRS, ATP depletion, Kinase-Glo luminescence; inhibition, % at 11.9 µM; 360,000 compounds, 0.4% hits; AID 624268, 2012;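 active = inhibition above a per-plate cutoff of the control wells' mean inhibition plus 3 SD, cut at about 5.5% in these data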;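 also: 0% = DMSO wells median and 100% = median of wells with control inhibitor compound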
#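 Test system – parasite MetRS enzyme · Reagent – substrates ATP, L-methionine and bulk Escherichia coli tRNA · Doses – 11.9 µM compound single dose, 0.9% DMSO · Times – 15 min enzyme-compound preincubation, 2 h reaction, 10 min detection, 25 °C · Signal – Kinase-Glo luminescence, ATP depletion format · Controls – DMSO-only wells as low control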
# NadD inh conf: inhibitors of S. aureus NadD, confirmation, biochemical, colorimetric, single concentration; 2,000 compounds, 13% hits; shares compounds with NadD inh; inhibition, % at 20 µM; purified S. aureus NadD, colorimetric enzyme assay; AID 624309, 2012; in the data active = inhibition mostly above about 42%, no sharp cut-off; inactive = mostly below about 42%
# The depositor's hits bear a star; i = inactive; · = no result given; + = active, no number.
SMILES,Pemphigus Ab inh,core dimer inh,NadD inh,Rce1 inh,TbMetRS inhib,NadD inh conf
O=C1CCCC(=O)N1c1ccc(F)cc1,92,0,-7,i,-1,·
Cc1ccc(C(=O)NC2CCc3ccccc3C2=O)cc1 (configuration not stated),111,-1,-3,i,-1,·
C#CCOCCOCCOCCNc1nc(N2CCN(C(=O)CCCCCCCCCCNC(=O)[C@@H](CCC(=O)O)n3cc(CCCCCN)nn3)CC2)nc(N2CCN(C(=O)CCCCCCCCCCNC(=O)[C@H](CO)n3cc(CCCSC)nn3)CC2)n1,105,2,48*,·,1,-7
Cn1cc(CN(Cc2ccccn2)C[C@@H]2CCC(=O)N2)c(-c2ccccc2F)n1,109,-4,1,i,-1,·
O=C(Nc1cccc(-c2csc(Nc3ccc(Cl)cc3)n2)c1)c1cccc(C(F)(F)F)c1,101,10,10,i,0,·
O=C(COC(=O)c1ccc(Cl)nc1)Nc1cccc(S(=O)(=O)N2CCCCC2)c1,97,·,-5,·,-1,·
COc1ccc(CCNC(=O)CSc2nnc(CNC(=O)c3c(F)cccc3Cl)o2)cc1OC,108,8,-4,i,0,·
O=C(NC(Cc1c[nH]c2ccccc12)C(=O)N/N=C/c1ccc(Cl)cc1)c1cccs1 (configuration not stated),95,17,31*,i,0,35
Cc1c([N+](=O)[O-])cc(N2C(=O)C=CC2=O)cc1[N+](=O)[O-],83,·,42*,·,0,57*
CCCN1C(=O)c2[nH]nc(-c3cc(Cl)c(C)cc3O)c2C1c1ccc(O)c(OC)c1 (configuration not stated),96,1,3,i,0,·
COc1cc(C(=O)O)cc(NC(=O)c2ccco2)c1OC,97,1,-1,i,0,·
Cc1ccc2sc(NNC(=O)c3cc(=O)c4ccccc4o3)nc2c1C,95,-19,64*,i,0,70*
O=C(/C=C/c1ccc(F)cc1)NC(=S)NNC(=O)[C@H]1C[C@@H]1c1ccccc1,·,17,40*,i,0,11
CCOc1c2ccc(C(=O)NCc3ccco3)cc2nn1CCOC,103,9,-3,+,0,·
COc1ccc(Nc2nnc(SC(C(=O)Nc3ccc(OC)c(Cl)c3)c3ccccc3)s2)cc1 (configuration not stated),88,40,32*,i,1,48
O=C(c1ccc(Cn2c(=S)[nH]c3ccc(N4CCOCC4)cc3c2=O)cc1)N1CCN(c2ccc(F)cc2)CC1,101,24,20,i,0,·
O=C(COc1cccc2ccccc12)N/N=C/c1ccc(Sc2nc3ccccc3s2)o1,98,27,36*,i,0,27
Cc1cc(OC(=O)N2CCCCC2)cc(C)c1Cl,98,3,1,i,0,·
CCOc1ncccc1C(=O)NCCN1C(=O)S/C(=C/c2cccs2)C1=O,79*,6,-2,i,-2,·
CCn1c(SCC(=O)Nc2nc(-c3ccc(C)cc3)cs2)nnc1-c1ccccc1O,105,15,37*,i,0,43*
